Published values from different studies.
Lines come from different studies, so protocols differ.
Target: Mitogen-activated protein kinase kinase kinase 19 (MAP3K19, Homo sapiens, UniProt Q56UN5)
Sequence (Q56UN5 1-1328, as in one of the studies): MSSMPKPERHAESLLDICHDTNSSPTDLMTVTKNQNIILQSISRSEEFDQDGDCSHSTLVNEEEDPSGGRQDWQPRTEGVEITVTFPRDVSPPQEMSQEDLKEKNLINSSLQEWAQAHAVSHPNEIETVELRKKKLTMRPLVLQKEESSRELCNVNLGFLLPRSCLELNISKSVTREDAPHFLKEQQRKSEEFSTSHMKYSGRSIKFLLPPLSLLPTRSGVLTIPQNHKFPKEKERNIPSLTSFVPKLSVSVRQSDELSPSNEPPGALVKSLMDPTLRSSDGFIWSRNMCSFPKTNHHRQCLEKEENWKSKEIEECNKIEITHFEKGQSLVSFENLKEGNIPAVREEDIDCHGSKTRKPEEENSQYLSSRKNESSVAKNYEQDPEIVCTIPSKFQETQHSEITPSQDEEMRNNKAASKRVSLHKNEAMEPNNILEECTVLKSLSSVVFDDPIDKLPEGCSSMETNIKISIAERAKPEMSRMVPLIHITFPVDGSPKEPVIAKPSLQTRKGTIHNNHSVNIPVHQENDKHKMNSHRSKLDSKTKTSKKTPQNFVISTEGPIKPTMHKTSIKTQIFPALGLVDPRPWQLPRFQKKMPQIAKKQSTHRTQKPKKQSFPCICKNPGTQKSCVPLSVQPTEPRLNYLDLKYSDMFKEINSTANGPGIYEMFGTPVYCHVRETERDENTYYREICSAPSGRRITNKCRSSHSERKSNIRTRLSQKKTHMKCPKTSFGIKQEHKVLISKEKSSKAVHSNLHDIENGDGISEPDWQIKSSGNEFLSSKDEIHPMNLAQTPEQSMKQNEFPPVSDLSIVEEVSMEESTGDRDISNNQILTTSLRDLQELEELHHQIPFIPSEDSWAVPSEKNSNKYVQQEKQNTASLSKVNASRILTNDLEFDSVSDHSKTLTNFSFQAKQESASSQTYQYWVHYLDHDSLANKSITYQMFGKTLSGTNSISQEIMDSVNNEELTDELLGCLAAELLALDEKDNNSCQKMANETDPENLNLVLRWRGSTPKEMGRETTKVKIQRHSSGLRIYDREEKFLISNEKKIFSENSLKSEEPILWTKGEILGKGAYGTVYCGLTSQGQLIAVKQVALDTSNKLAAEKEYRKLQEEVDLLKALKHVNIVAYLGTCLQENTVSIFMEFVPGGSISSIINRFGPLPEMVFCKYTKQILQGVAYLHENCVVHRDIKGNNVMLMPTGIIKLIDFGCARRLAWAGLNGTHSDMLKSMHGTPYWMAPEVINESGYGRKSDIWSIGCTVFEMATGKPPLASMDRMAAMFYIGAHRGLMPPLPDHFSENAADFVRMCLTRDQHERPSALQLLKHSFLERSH

SMILES	assay	conditions	remaining binding [%]
Cc1nc(C2CCN(C(=O)c3ccc(OC(F)(F)F)cc3N)CC2)c2ncc(N3CCN(C)CC3)cc2n1	cell-free assay, competition with immobilised ligand	1 µM	79
N[C@@H]1CCN(c2nccc(-c3cnn4ncccc34)n2)C1	binding	1 µM	76
O=C(c1ccc(Nc2nccc(-c3cc4ccccc4s3)n2)cc1)N1CCC(N2CCCC2)CC1	binding, competition with immobilised ligand	1 µM	0
COc1cnc(Nc2cccc(S(N)(=O)=O)c2)nc1N1CCN(c2ccccc2)CC1	binding, competition with immobilised ligand	1 µM	71
CN(C)c1nccc(-c2cnc3ncccn23)n1	binding	1 µM	79
Nc1ncc2c(n1)-c1c([nH]c3ccc(C#CC4CC4)cc13)CCCC2	binding, competition with immobilised ligand	1 µM	64
Cc1cc(NC(=O)c2cccc(S(F)(F)(F)(F)F)c2)cc(-n2ccn3nc(-c4cccnc4)cc23)c1	cell-free assay, competition with immobilised ligand	1 µM	100
O=C(NCCCN1CCOCC1)c1ccc(Nc2ncc(Cl)c(-c3ccc(Cl)s3)n2)cc1	binding, competition with immobilised ligand	1 µM	0
COc1cnc(Nc2cccc(S(N)(=O)=O)c2)nc1N1CCN(c2ccccc2)C(=O)C1	binding, competition with immobilised ligand	1 µM	32
CN(C)c1nccc(-c2cnn3ncccc23)n1	binding	1 µM	50
O=C(Nc1c[nH]nc1C(=O)NC1CCNCC1)c1cc(F)cc(F)c1	binding, competition with immobilised ligand	1 µM	100
CNCc1ccccc1-c1csc([C@H](C)Nc2nc(C)nc3cc(OC)c(OC)cc23)c1	cell-free assay, competition with immobilised ligand	1 µM	78
CC1CCCN1c1nccc(-c2cnn3ncccc23)n1 (stereo not drawn)	binding	1 µM	95
C=CC(=O)N1CCC(C(=O)NCC(=O)N2CCN(c3nc(-c4cnc(N)nc4C(F)F)nc(N4CCOCC4)n3)CC2)CC1	binding, competition with immobilised ligand	1 µM	42
CC(=O)N1CCC(c2ccc(C(=O)NC3=NCCN3)cc2C(F)(F)F)CC1	cell-free assay, competition with immobilised ligand	1 µM	100
O=C(c1ccc(Nc2ncc(Cl)c(-c3cc4ccccc4s3)n2)cc1)N1CCC(N2CCCC2)CC1	binding, competition with immobilised ligand	1 µM	0
F[C@@H]1CCN(c2nccc(-c3cnn4ncccc34)n2)C1	binding	1 µM	89
Cc1cc(C)c(-n2ccn3nc(-c4cccnc4)cc23)cc1NC(=O)c1cc(C#N)cc(S(F)(F)(F)(F)F)c1	cell-free assay, competition with immobilised ligand	0.1 µM	99.5
Cc1cnn2ncc(-c3ccnc(N(C)C)n3)c2c1	binding	1 µM	75
Cc1nc(N2CC[C@@H](O)C2)ncc1-c1cc(C(F)(F)F)cc2[nH]ncc12	binding, competition with immobilised ligand	1 µM	67
C[C@@H](c1ccc(-n2cnc3c(N)ncnc32)cc1)N1CCc2nn(C)c(Cc3ccccc3)c2C1=O	binding, competition with immobilised ligand	0.1 µM	47
